Measurements reported in ChEMBL document CHEMBL1136623, “Cytotoxic activity of 6-alkynyl- and 6-alkenylpurines” (Bioorg Med Chem Lett, 2003).
In brackets after ≈: the same amount, converted by molar mass.

How the values were obtained:
[1] = tested on: K562; test: Percent inhibition of [3H]-thymidine incorporation was determined in human chronic myelogenous leukemic K-562 cell line at 10 ug/mL after 48 hr; format: functional
Summary of the method: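 Single-concentration screen. K-562 cells in log growth seeded at 2×10^4 cells/mL in supplemented RPMI 1640 and exposed 48 h to purine at 10 µg/mL, final DMSO 0.05%. Followed by a 2 h [3H]-thymidine pulse (1 µCi/well), harvest onto fiberglass filters, and scintillation count. Reported as percent inhibition of incorporation.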

[2] = tested on: K562; test: Inhibitory concentration required against human chronic myelogenous leukemic K-562 cell line after 48h, using [3H]thymidine incorporation assay; format: functional, cell-based
Summary of the method: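 Logarithmically growing K-562 cells seeded at 2×10^4 cells/mL in RPMI 1640 with supplements. Exposed 48 h to purines at 10 to 0.078 µg/mL, final DMSO 0.05% (vol/vol). Pulsed 2 h with 1 µCi/well [3H]-thymidine, harvested onto fiberglass filters, and cell-associated radioactivity counted. IC50 taken as the concentration inhibiting incorporation by 50%.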

[3] = tested on: K562; test: Inhibitory concentration required against human chronic myelogenous leukemic K-562 cell line after 5h, using [3H]thymidine incorporation assay; format: functional, cell-based
Summary of the method: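 K-562 cells in log-phase growth seeded at 4×10^4 cells/mL in supplemented RPMI 1640. Purines at 10 to 0.078 µg/mL for 5 h, final DMSO 0.05% (vol/vol). Then a 2 h pulse of 1 µCi/well [3H]-thymidine, filter harvest, and counting of cell-bound radioactivity. IC50 is the concentration giving 50% inhibition of incorporation.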

Row | Compound | inhibition at 10 µg/mL [1] [%] | IC50 [2] [µg/mL] | IC50 [3] [µg/mL]
1 | OC[C@H]1OC(n2cnc3c(C#Cc4ccccc4)ncnc32)[C@H](O)[C@@H]1O (stereo partly drawn) | 100 | 0.1 (≈ 0.284 µM) | 0.2 (≈ 0.568 µM)
2 | C(#Cc1ncnc2c1ncn2Cc1ccccc1)c1ccccc1 | 98 | 1.3 (≈ 4.19 µM) | 6 (≈ 19.3 µM)
3 | OC[C@H]1OC(n2cnc3c(/C=C/c4ccccc4)ncnc32)[C@H](O)[C@@H]1O (stereo partly drawn) | 79 | 2 (≈ 5.64 µM) | 10 (≈ 28.2 µM)
4 | C(=C\c1ncnc2c1ncn2Cc1ccccc1)/c1ccccc1 | 93 |  | 
5 | C(=C\c1[nH]cnc2ncnc1-2)/c1cccs1 | 50 |  | 
6 | C/C(=C\C=C\c1ncnc2c1ncn2C1CCOCC1)CO | 27 |  | 
7 | C=Cc1ncnc2ncn(Cc3ccccc3)c12 | 100 | 0.5 (≈ 2.12 µM) | 1.4 (≈ 5.93 µM)
8 | Sc1ncnc2nc[nH]c12 [MERCAPTOPURINE ANHYDROUS] | 80 | 0.6 (≈ 3.94 µM) | > 10
9 | Nc1nc(/C=C/c2ccccc2)c2ncn(Cc3ccccc3)c2n1 | 91 | 1.2 (≈ 3.67 µM) | 2 (≈ 6.11 µM)
10 | C(#Cc1nc(-c2ccccc2)nc2c1ncn2Cc1ccccc1)c1ccccc1 | 100 | 1.4 (≈ 3.62 µM) | 2.4 (≈ 6.21 µM)
11 | C(=C\c1[nH]cnc2ncnc1-2)/c1ccco1 | 24 |  | 
12 | C(=C\c1ncnc2c1ncn2C1CCOCC1)/c1ccco1 | 35 |  | 
13 | C/C(=C\C#Cc1[nH]cnc2ncnc1-2)CO | 17 |  | 
14 | C(=C\c1ncnc2c1ncn2C1CCOCC1)/c1ccccc1 | 66 |  | 
15 | C(=C\c1[nH]cnc2ncnc1-2)/c1ccccc1 | 28 |  | 
16 | C(#Cc1ncnc2c1ncn2C1CCOCC1)c1ccccc1 | 100 | 0.5 (≈ 1.64 µM) | 3.2 (≈ 10.5 µM)
17 | CC(C)=CC#Cc1[nH]cnc2ncnc1-2 | 30 |  | 

Row | Compound | inhibition at 10 µg/mL [1] [%] | IC50 [2] [µg/mL] | IC50 [3] [µg/mL]
18 | Clc1nc(/C=C/c2ccccc2)c2ncn(Cc3ccccc3)c2n1 | 99 | 2 (≈ 5.77 µM) | 6 (≈ 17.3 µM)
19 | COC(=O)/C(C)=C/C#Cc1[nH]cnc2ncnc1-2 | 100 | 1.6 (≈ 6.61 µM) | 3.2 (≈ 13.2 µM)
20 | Clc1nc(C#Cc2ccccc2)c2ncn(Cc3ccccc3)c2n1 | 100 | 0.12 (≈ 0.348 µM) | 0.8 (≈ 2.32 µM)
21 | C(=C\c1[nH]cnc2ncnc1-2)/c1ccsc1 | 32 |  | 
22 | C/C(=C\C=C\c1[nH]cnc2ncnc1-2)CO | 6 |  | 
23 | C(=C\c1ncnc2c1ncn2C1CCOCC1)/c1ccsc1 | 58 |  | 
24 | COc1ccc(/C=C/c2ncnc3c2ncn3C2CCOCC2)cc1 | 58 |  | 
25 | C(=C\c1nc(-c2ccccc2)nc2c1ncn2Cc1ccccc1)/c1ccccc1 | 34 |  | 
26 | C=Cc1ncnc2c1ncn2Cc1ccccc1 | 100 | 1.1 (≈ 4.66 µM) | 2.2 (≈ 9.31 µM)
27 | C(#Cc1[nH]cnc2ncnc1-2)c1ccccc1 | 100 | 0.7 (≈ 3.18 µM) | 5.9 (≈ 26.8 µM)
28 | Clc1nc2c(C#Cc3ccccc3)ncnc2n1C1CCOCC1 | 85 | 6.1 (≈ 18 µM) | 7 (≈ 20.7 µM)
29 | COc1ccc(/C=C/c2[nH]cnc3ncnc2-3)cc1 | 54 |  | 
30 | Nc1nc(/C=C/c2ccccc2)c2[nH]cnc2n1 | 2 |  | 
31 | Nc1nc(F)nc2c1ncn2[C@@H]1O[C@H](CO)[C@@H](O)[C@@H]1O [FLUDARABINE] | 98 | 0.6 (≈ 2.1 µM) | 0.6 (≈ 2.1 µM)
32 | COC(=O)/C(C)=C/C=C/c1[nH]cnc2ncnc1-2 | 20 |  | 
33 | C(=C\c1ncnc2c1ncn2C1CCOCC1)/c1cccs1 | 65 |  | 
